Source: ChEMBL document CHEMBL4732156, “Novel boronium salt exhibits substantial antibacterial activity when compared to a commercial quaternary ammonium disinfectant” (Bioorg Med Chem Lett, 2021)
The source made the active and inactive calls. The calls are words filed in the database; no cut-off is given here.

What was measured:
Erythrocyte [1] = assay: Induction of hemolysis in RBC (unknown origin) at higher concentration; assay type: cell-based
Escherichia coli [2] = assay: Antibacterial activity against Escherichia coli ATCC 25922 at 1:8 dilution incubated for 24 hrs by disc diffusion method; assay type: functional, organism-based
Summary of the method: (§1)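 Kirby-Bauer disc diffusion. 6 mm paper discs are loaded with 20 µL of the 1:8 (2.81 mg/mL) or 1:128 (0.17 mg/mL) dilution, dried 30 min and stored at 4–8 °C. A lawn of about 5.0×10^5 CFU/mL is swabbed onto Mueller–Hinton agar with the plate spinning. Plates are incubated 24 h at 37 °C and the inhibition zone is measured in mm by digital caliper.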

Staphylococcus aureus [3] = assay: Antibacterial activity against Staphylococcus aureus ATCC 29213 assessed as reduction in bacterial growth incubated for 24 hrs by turbidity based analysis; assay type: functional
Summary of the method: (§2)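 Broth microdilution in Mueller–Hinton broth. Agents start from 4.5% stocks and are diluted two-fold in deionized water. Final well range is 22.5 to 0.02 mg/mL; inoculum is about 5.0×10^5 CFU/mL from 18–24 h SBA colonies. Plates are incubated 18–24 h at 37 °C in ambient air at 100 rpm. MIC is the lowest concentration giving a clear well on mirrored 3X visual reading.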

Erythrocyte [4] = assay: Induction of hemolysis in RBC (unknown origin) at lower concentration; assay type: cell-based
Escherichia coli [5] = assay: Antibacterial activity against Escherichia coli ATCC 25922 at 1:128 dilution incubated for 24 hrs by disc diffusion method; assay type: functional, organism-based; summary of the method: as §1
Escherichia coli [6] = assay: Antibacterial activity against Escherichia coli ATCC 25922 assessed as reduction in bacterial growth incubated for 24 hrs by turbidity based analysis; assay type: functional; summary of the method: as §2
Pseudomonas aeruginosa [7] = assay: Antibacterial activity against Pseudomonas aeruginosa ATCC 27853 at 1:8 dilution incubated for 24 hrs by disc diffusion method; assay type: functional, organism-based; summary of the method: as §1
Pseudomonas aeruginosa [8] = assay: Antibacterial activity against Pseudomonas aeruginosa ATCC 27853 at 1:128 dilution incubated for 24 hrs by disc diffusion method; assay type: functional, organism-based; summary of the method: as §1
Pseudomonas aeruginosa [9] = assay: Antibacterial activity against Pseudomonas aeruginosa ATCC 27853 assessed as reduction in bacterial growth incubated for 24 hrs by turbidity based analysis; assay type: functional; summary of the method: as §2
Pseudomonas aeruginosa [10] = assay: Potency index, ratio of MIC of BacDown QAC to MIC of compound for antibacterial activity against Pseudomonas aeruginosa ATCC 27853 assessed as reduction in bacterial growth incubated for 24 hrs by turbidity based analysis; assay type: functional
Escherichia coli [11] = assay: Bactericidal activity against Escherichia coli ATCC 25922 incubated for 24 hrs followed by transferring and culturing on SBA plate and measured after 18 to 24 hrs by agar plate based analysis; assay type: functional; settings: time 42-48 hrs
Summary of the method: (§3)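 After 24 h of microdilution (about 5.0×10^5 CFU/mL, Mueller–Hinton broth, 37 °C, 100 rpm), 100 µL from each clear well, including the MIC well, is spread on 5% sheep blood agar. Plates are incubated 18–24 h at 37 °C. MBC is the first concentration giving zero colonies.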

Escherichia coli [12] = assay: Potency index, ratio of MIC of BacDown QAC to MIC of compound for antibacterial activity against Escherichia coli ATCC 25922 assessed as reduction in bacterial growth incubated for 24 hrs by turbidity based analysis; assay type: functional
Staphylococcus aureus [13] = assay: Potency index, ratio of MIC of BacDown QAC to MIC of compound for antibacterial activity against Staphylococcus aureus ATCC 29213 assessed as reduction in bacterial growth incubated for 24 hrs by turbidity based analysis; assay type: functional
Pseudomonas aeruginosa [14] = assay: Bactericidal activity against Pseudomonas aeruginosa ATCC 27853 incubated for 24 hrs followed by transferring and culturing on SBA plate and measured after 18 to 24 hrs by agar plate based analysis; assay type: functional; settings: time 42-48 hrs; summary of the method: as §3
Staphylococcus aureus [15] = assay: Antibacterial activity against Staphylococcus aureus ATCC 29213 assessed as zone of inhibition at 1:128 dilution incubated for 24 hrs by disc diffusion method; assay type: functional; summary of the method: as §1
Staphylococcus aureus [16] = assay: Bactericidal activity against Staphylococcus aureus ATCC 29213 incubated for 24 hrs followed by transferring and culturing on SBA plate and measured after 18 to 24 hrs by agar plate based analysis; assay type: functional; settings: time 42-48 hrs; summary of the method: as §3
Staphylococcus aureus [17] = assay: Antibacterial activity against Staphylococcus aureus ATCC 29213 assessed as zone of inhibition at 1:8 dilution incubated for 24 hrs by disc diffusion method; assay type: functional; summary of the method: as §1

| MIC (Staphylococcus aureus [3]) [µg/mL] | MIC (Escherichia coli [6]) [µg/mL] | MIC (Pseudomonas aeruginosa [9]) [µg/mL] | SMILES | Activity (Erythrocyte [1]) | Activity (Escherichia coli [2]) | Activity (Erythrocyte [4]) | Activity (Escherichia coli [5]) | Activity (Pseudomonas aeruginosa [7]) | Activity (Pseudomonas aeruginosa [8]) | Ratio (Pseudomonas aeruginosa [10]) | MBC (Escherichia coli [11]) [µg/mL] | Ratio (Escherichia coli [12]) | Ratio (Staphylococcus aureus [13]) | MBC (Pseudomonas aeruginosa [14]) [µg/mL] | inhibition zone (IZ) (Staphylococcus aureus [15]) [mm] | MBC (Staphylococcus aureus [16]) [µg/mL] | inhibition zone (IZ) (Staphylococcus aureus [17]) [mm] |
| --- | --- | --- | --- | --- | --- | --- | --- | --- | --- | --- | --- | --- | --- | --- | --- | --- | --- |
| > 22500 | > 22500 | > 22500 | CCCCCCCCCCCCCCCC[N+](C)(C)[BH2-][N+](C)(C)C.I | Toxic | inactive | Non-Toxic | inactive | inactive | inactive | – | – | – | – | – | – | – | – |
| 20 | 40 | 170 | CCCCCCCCCCCCCCCC[N+](C)(C)[BH2-][N+](C)(C)Cc1ccccc1.I | Toxic | inactive | Non-Toxic | inactive | inactive | inactive | 8 | 40 | 4 | 4 | 170 | 7.6 | 40 | 14.8 |
